The list is not random: actives were taken first. Their share in the collection is about 6.1%.
DAT uptake mod: changed human dopamine transporter uptake under cocaine IC80; LLC-PK1 hDAT cells, [14C]-dopamine uptake with cocaine IC80; actives deviate in either direction; AID 449768; B-score at 10 µM; Q01959; 110,000 tested, 1.3% active;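 active means Z score or B-score, a plate-position-corrected score, falls beyond the plate's 99.7% confidence bounds, in either direction; inactive means both scores lie inside the 99.7% bounds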;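 further: scored against the spread of the other compound wells on the same plate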
Target sequence (Q01959 whole entry, looked up): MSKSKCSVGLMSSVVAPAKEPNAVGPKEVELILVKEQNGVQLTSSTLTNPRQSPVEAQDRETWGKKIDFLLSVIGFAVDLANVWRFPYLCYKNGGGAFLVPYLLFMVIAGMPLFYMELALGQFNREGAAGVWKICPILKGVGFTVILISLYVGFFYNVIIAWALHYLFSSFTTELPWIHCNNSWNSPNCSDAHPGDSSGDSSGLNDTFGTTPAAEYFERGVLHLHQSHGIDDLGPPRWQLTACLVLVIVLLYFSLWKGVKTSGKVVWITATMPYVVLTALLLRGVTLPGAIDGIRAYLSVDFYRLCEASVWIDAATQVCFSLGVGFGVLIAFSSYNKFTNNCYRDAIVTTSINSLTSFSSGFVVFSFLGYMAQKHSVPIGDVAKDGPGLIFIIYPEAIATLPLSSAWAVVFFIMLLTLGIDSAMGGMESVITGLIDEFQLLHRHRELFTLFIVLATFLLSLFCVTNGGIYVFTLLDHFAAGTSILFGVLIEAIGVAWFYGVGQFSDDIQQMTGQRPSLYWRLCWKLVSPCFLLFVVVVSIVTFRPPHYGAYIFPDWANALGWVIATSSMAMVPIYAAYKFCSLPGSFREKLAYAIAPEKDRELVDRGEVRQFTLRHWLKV
WT yeast gro inh: growth inhibition of WT yeast, mitochondrial fusion screen | mitochondrial fusion phenotypic screen, WT strain | inhibition, % at 10 µM | 190,000 tested, 2.1% active; in the data active means inhibition above about 58%; tested in S. cerevisiae
Measles CPE: protection of cells from measles virus; Measles virus-infected cells, CPE protection, absorbance; protection (pct of control), % at 4 µM; 140,000 tested, 1.5% active; AID 841; in the data active means protection mostly above about 24%, no sharp cut-off; inactive means mostly below about 26%
RAM network inh: inhibitors of the yeast RAM network. 190,000 tested, 1.8% active. S. cerevisiae dse1pr::URA3 reporter, 5-FOA growth OD615, 2 d; analog-sensitive cbk1-as2 kinase mutant strain. inhibition, % at 50 µM;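 active means inhibition above a set limit, 3 SD over mean compound inhibition, cut at about 8.4% in these data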;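 further: 0% = DMSO-only wells with no growth and 100% = 10 µM 1-NA-PP1 full growth; inhibition rescues growth on 5-FOA so higher OD means more RAM inhibition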
Yeast growth inh: yeast BB579 growth reduction in restrictive medium | 140,000 tested, 0.51% active | S. cerevisiae BB579 growth, OD615, 48 h | AID 804 | inhibition, % at 10 µM;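 active means inhibition above a set limit, 3 SD over the mean compound inhibition, cut at about 44% in these data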
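System: Saccharomyces cerevisiae DeaD strain BB579, replicative lifespan model yeast. Buffer or medium: restrictive glucose-based CSMM-D medium. Doses: one dose, 10 µM compound with 0.25% DMSO. Timing: 4 h preincubation and 48 h exposure at 30 °C. Detection: turbidity as optical density at 615 nm. Benchmarks: amphotericin B 10 µg/mL, positive.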
Yeast lifespan up: yeast lifespan extension; inhibition of the nicotinamide effect, % at 10 µM; 130,000 tested, 0.68% active; S. cerevisiae growth with nicotinamide, OD615; deaD strain in restrictive glucose medium; AID 775;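 active means inhibition above a set limit, placed 3 SD over the median of all compounds, cut at about 26% in these data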;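 further: 0% = nicotinamide-treated wells and 100% = cells grown without nicotinamide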
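Assay system: engineered S. cerevisiae DeaD replicative-lifespan strain, galactose-grown log-phase cells; medium: restrictive CSMM-D dextrose medium; also added: nicotinamide, 1.5 mM, co-present with compound; schedule: 48 h compound exposure at 30 °C, humidified; detection: absorbance at 615 nm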
Numbers without * were called inactive; / = no result given.

SMILES | DAT uptake mod | WT yeast gro inh | Measles CPE | RAM network inh | Yeast growth inh | Yeast lifespan up
CCCCCOC(=O)C1=C(C)N(C)C(=O)NC1c1cc(Br)c(O)c(OC)c1 (stereo unspecified) | 1.6 | 6 | 4 | 2 | -31 | -8
COc1ccc(C2CC(C(F)(F)F)n3ncc(C(=O)O)c3N2)cc1OC (stereo unspecified) | -0.68 | 6 | 3 | 3 | -18 | -12
COc1ccc(CCNC(=O)CSc2nc(-c3ccco3)cc(C(F)(F)F)n2)cc1OC | 1.3 | -15 | 0 | 0 | 14 | -8
CCCCC(C(=O)OCC)C(N)Cc1ccc(F)cc1 (stereo unspecified) | / | 9 | / | 0 | / | /
NC(=O)NOCc1ccccc1F | / | -2 | / | 0 | / | /
O=C(COC(=O)CC1CC2CCC1C2)Nc1cccc(S(=O)(=O)NC2=NCCCCC2)c1 (stereo unspecified) | / | 16 | / | 1 | / | /
Cc1cc(N2CCOCC2)n2nc(-c3cccc(F)c3)cc2n1 | 0.6 | -6 | 5 | -1 | -8 | -9
Cc1cccc(N2CCN(C(=O)C34CC5CC(CC(C5)C3)C4)CC2)c1C | -0.073 | 88* | 4 | 6 | -20 | -3
O=[N+]([O-])c1ccc(O)c(/C=N/Nc2ccccn2)c1 | / | 19 | 4 | -1 | 99* | -9
CCOc1ccc(/C=C/C(=O)c2cc(Br)ccc(=O)c2O)cc1 | / | -29 | 2 | 5 | 93* | 4
COc1ccc(-c2csc(N(CC3CCCO3)C(=O)c3cccs3)n2)cc1 (stereo unspecified) | -0.029 | 47 | 4 | 7 | -20 | -6
COc1ccccc1/C=C(/C(=O)OCC(=O)N(C)Cc1ccccc1)c1ccccc1 | / | 6 | 9 | 10* | -13 | -2
CC(C)c1cc(C(=O)OCC(=O)NC(=O)NCc2ccco2)c(O)c(C(C)C)c1 | / | 25 | / | 6 | / | /
Cc1cc(Br)c(OCc2ccc(C(=O)N/N=C3\CC4CC=CC34)cc2)c(Br)c1 (stereo unspecified) | / | 76* | 2 | 0 | -18 | -7
NC(=S)n1[nH]c(-c2ccc([N+](=O)[O-])cc2)c(N=Nc2ccc(Cl)cc2)c1=O | / | 78* | / | 1 | / | /
CC(=O)Nc1ccc2nc(NC(=O)COc3cccc(C)c3)sc2c1 | / | 16 | / | 1 | / | /
CCN(CC)C(=O)NC1CC(=O)N(c2ccc(OC)cc2)C1 (stereo unspecified) | / | 2 | 16 | 1 | 2 | -1
Cc1cccc(NC(=S)NNC(=O)COc2ccc(Cl)cc2Cl)c1 | / | 63* | 9 | 2 | -6 | -3
O=P(c1ccccc1)(c1ccccc1)c1nc(-c2ccccc2)oc1NCc1ccccc1 | / | 26 | / | 8 | / | /
CC(C)(C)CC(=O)Nc1nnc(C(F)(F)F)s1 | 2.8* | -13 | 12 | 1 | -12 | /
CC(=O)c1cccc(NC(=O)C(=O)c2cn(CC(=O)N3CCCCC3)c3ccccc23)c1 | / | 5 | / | 3 | / | /
O=C(OCc1ccc(F)cc1Cl)c1ccccn1 | -0.66 | 16 | 9 | 0 | 4 | -13
Cc1cc(NS(=O)(=O)c2ccc(CC(C)C)cc2)no1 | 0.8 | -18 | 9 | 0 | -39 | 50*
Cn1c(=O)c2c(nc(SCCN3CCCCC3)n2Cc2ccccc2)n(C)c1=O | 1.8 | 7 | 76* | 1 | -2 | -2
CSc1cccc(NC(=S)N2CCC(N(C)C3CCCC3)CC2)c1 | / | -20 | / | 1 | / | /
SMILES | DAT uptake mod | WT yeast gro inh | Measles CPE | RAM network inh | Yeast growth inh | Yeast lifespan up
Nn1c(SCC(=O)N2CCN(S(=O)(=O)c3ccccc3)CC2)nnc1-c1cccs1 | 0.84 | -1 | 3 | 4 | -12 | -8
O=C(Nc1nnc(C2CC2)o1)c1ccc(S(=O)(=O)N2CCCc3ccccc32)cc1 | / | 63* | 6 | 3 | -43 | 0
O=C(NCc1ccccn1)C1CCN(S(=O)(=O)N2CCC3(CC2)OCCO3)CC1 | / | -11 | 4 | 0 | -23 | 5
O=S1(=O)C=C(Sc2nnc(-c3ccccc3)o2)c2ccccc21 | / | 75 | -1 | 3 | 36 | 43*
O=C(NCc1ccco1)c1ccc(COCC(F)(F)F)cc1 | -0.03 | -8 | 26 | 1 | 4 | -18
Cc1cccc2sc(NC(=O)c3ccc(NS(=O)(=O)c4cccs4)cc3)nc12 | / | 67* | 4 | 3 | -33 | -5
CN1/C(=C\C=Nc2ccc3ccccc3c2)C(C)(C)c2ccccc21 | 1.2 | 77* | 5 | 0 | -16 | -16
COCCN1C(=O)CS/C1=C(/C#N)C(=O)NCc1ccco1 | / | -9 | / | 0 | / | /
Cc1cc(NC(=O)c2sccc2C)n(-c2nc3ccccc3[nH]2)n1 | / | 79* | / | 1 | / | /
CCCCOc1ccccc1/C=N/NC(=O)CC#N | / | 3 | / | 1 | / | /
COc1ccc(Nc2nc(N3CCCC3)c3ccccc3n2)cc1 | 0.61 | -19 | 63* | 0 | 0 | -5
O=C(Nc1cccc(Cl)c1)c1csc(-c2ccccc2)n1 | / | 61* | 10 | 8 | -16 | -16
Cc1cccc(COCC(Cc2ccccc2)N2CCN(C(=O)c3cccc(C)c3)CCC2=O)c1 (stereo unspecified) | 0.54 | 15 | 13 | 4 | -42 | 13
CCCCCc1cc(=O)oc2c(C(CCN3CCCC(C)C3)c3cc(OC)c(OC)c(OC)c3)c(OC)cc(OC)c12 (stereo unspecified) | -2.9* | / | / | / | / | /
Cc1cc2nc(CCN(C(=S)NCC3CCCO3)C3CCCC3)[nH]c2cc1C (stereo unspecified) | / | 15 | / | 1 | / | /
CC1CCN(C(=O)c2ccc(-n3cnnn3)cc2)CC1 | -0.66 | -20 | 40* | 3 | -13 | /
Cc1ccc(OCCCOc2cccc3cccnc23)cc1C | -0.24 | 36 | 3 | -1 | 42 | -31
CC(=O)c1c(NC(=O)c2ccccc2)[nH]c(-c2ccccc2)nc1=S | / | 23 | / | 2 | / | /
O=S1(=O)C=C(SCCN2CCCCC2)c2ccccc21 | -0.053 | 5 | 7 | 0 | -9 | -6
Cc1ccc(NC2=C(Cl)C(=O)OC2OC(=O)c2ccc(C)cc2)cc1 (stereo unspecified) | / | 62 | / | 9.9* | / | /
CC(C)N(CCNS(=O)(=O)c1ccc(Cl)cc1)C(C)C | 3* | -13 | 6 | 0 | -43 | -1
Cc1occc1C(=O)NC1CCCCCCC1 | / | 6 | 28* | 0 | -1 | 6
COc1cc(CNn2cn[nH]c2=S)cc(Br)c1OCc1ccccc1F | / | 72* | / | -1 | / | /

Screening data as filed in PubChem BioAssay.
